Measured values taken from ChEMBL document CHEMBL3792366, “Role of disulfide linkage in action of bis(dialkylaminethiocarbonyl)disulfides as potent double-Edged microbicidal spermicide: Design, synthesis and biology” (Eur J Med Chem, 2016).
In brackets after ≈: the same amount, converted by molar mass. Activity calls are given as the source filed them. No cut-off for these calls is given here.

Legend:
HeLa = assay: Cytotoxicity against human HeLa cells after 5 hrs by lactate dehydrogenase release assay; type: cell-based
Outline: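 HeLa cells were seeded at 2×10^4/well in triplicate and grown 24 h at 37 °C in 5% CO2. The DMEM was then replaced with medium holding serially diluted compound, and plates were incubated 5 h. LDH release in the supernatant was measured colorimetrically at 490 nm, and IC50 was derived from it.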

[1] = test system: Trichophyton mentagrophytes; assay: Antifungal activity against Trichophyton mentagrophytes after 48 hrs by broth microdilution method; type: functional
Outline: (§1)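 NCCLS broth microdilution in RPMI 1640 buffered with MOPS; starting inoculum 1–5 × 10^3 CFU/mL; plates incubated at 35 °C; MIC read after 48 h.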

Candida parapsilosis = assay: Antifungal activity against Candida parapsilosis ATCC 22019 after 48 hrs by broth microdilution method; type: functional; details: Lodderomyces parapsilosis, ATCC 22019, 48 h; outline: as §1
[2] = Spermicidal activity in human sperms assessed as motility measured within 30 secs by phase contrast microscopy; type: functional, Sperm
Outline: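 Liquefied human semen (0.05 mL) was added to 0.25 mL test solution and vortexed 10 s at low speed. Motile sperm were scored visually under phase contrast in five fields within 30 s; assays in triplicate; MEC = minimum effective concentration.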

[3] = Toxicity in Lactobacillus jensenii ATCC 25258 after 72 hrs
Cryptococcus neoformans = assay: Antifungal activity against Cryptococcus neoformans after 48 hrs by broth microdilution method; type: functional; outline: as §1
[4] = Selectivity index, ratio of IC50 for Lactobacillus jensenii ATCC 25258 to MIC for metronidazole resistant trophozoite stage of Trichomonas vaginalis ATCC 50143
Trichomonas vaginalis [5] = assay: Antitrichomonas activity against trophozoite stage of Trichomonas vaginalis clinical isolate assessed as cell viability under anaerobic condition after 48 hrs by trypan blue exclusion assay; type: functional
Outline: (§2)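 Log-phase T. vaginalis grown in TYM with 10% FCS, vitamin mix and penicillin/streptomycin at 37 °C. Compounds were made as 100 µg/mL DMSO stocks and serially diluted in TYM down to 0.1 µg/mL; DMSO/TYM served as vehicle. Parasites were incubated anaerobically at 37 °C, and viability was checked by trypan blue exclusion from 3 to 48 h. MIC = lowest concentration killing all cells by 48 h; each test was repeated three times.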

Candida albicans = assay: Antifungal activity against Candida albicans after 48 hrs by broth microdilution method; type: functional; outline: as §1
[6] = Selectivity index, ratio of IC50 for Lactobacillus jensenii ATCC 25258 to MIC for trophozoite stage of Trichomonas vaginalis clinical isolate
Trichomonas vaginalis [7] = assay: Antitrichomonas activity against metronidazole-resistant trophozoite stage of Trichomonas vaginalis ATCC 50143 assessed as cell viability under anaerobic condition after 48 hrs by trypan blue exclusion assay; type: functional; details: ATCC 50143, 48 h; outline: as §2
Sporothrix schenckii = assay: Antifungal activity against Sporothrix schenckii after 48 hrs by broth microdilution method; type: functional; outline: as §1
Trichomonas vaginalis [8] = assay: Potency index, ratio of metronidazole MIC to compound MIC for metronidazole-resistant trophozoite stage of Trichomonas vaginalis ATCC 50143; type: functional
Trichomonas vaginalis [9] = assay: Selectivity ratio of MIC for metronidazole-resistant trophozoite stage of Trichomonas vaginalis ATCC 50143 to MIC for metronidazole-susceptible trophozoite stage of Trichomonas vaginalis; type: functional
Trichomonas vaginalis [10] = assay: Antitrichomonas activity against metronidazole-susceptible Trichomonas vaginalis in sc dosed mouse assessed as spleen weight at 5 ug administered daily measured after 7 days (reference value: 0.59 g); type: functional
Trichomonas vaginalis [11] = assay: Antitrichomonas activity against metronidazole-susceptible Trichomonas vaginalis in sc dosed mouse assessed as pustule formation at 5 ug administered daily measured after 7 days (reference value: 190 mm'2); type: functional
Trichomonas vaginalis [12] = assay: Antitrichomonas activity against metronidazole-susceptible Trichomonas vaginalis in sc dosed mouse assessed as pustule formation at 5 ug administered daily measured after 5 days (reference value: 109 mm'2); type: functional
Oryctolagus cuniculus [13] = assay: In vivo spermicidal activity in Belgian rabbit assessed as decrease in litter size at 10 mg via intravaginal instillation measured 30 to 34 days post gestation period; type: functional; design: scale not given: the % may be the effect or the level left
Outline: (§3)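 Young adult female Belgian rabbits. Compound was blended into K-Y Jelly, with plain jelly for controls. Two mL of jelly was instilled 10–12 cm deep into the vagina by catheter, with the animal supine.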

Oryctolagus cuniculus [14] = assay: In vivo spermicidal activity in Belgian rabbit assessed as decrease in litter size at 15 mg via intravaginal instillation measured 30 to 34 days post gestation period; type: functional; design: scale not given: the % may be the effect or the level left; outline: as §3
Oryctolagus cuniculus [15] = assay: In vivo spermicidal activity in Belgian rabbit assessed as decrease in pregnancy rate at 20 mg via intravaginal instillation measured 30 to 34 days post gestation period; type: functional; outline: as §3
Oryctolagus cuniculus [16] = assay: In vivo spermicidal activity in Belgian rabbit assessed as decrease in pregnancy rate at 15 mg via intravaginal instillation measured 30 to 34 days post gestation period; type: functional; outline: as §3
Sperm = assay: Spermicidal activity in human sperm assessed as decrease in free thiol levels in sperm membrane at MEC after 15 mins by mBBr dye based fluorescence microscopy; type: functional, cell membranes
Outline: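 Semen (0.5 mL) was incubated with 2.5 mL of compound at MEC, or saline, for 15 min at room temperature. Sperm were pelleted at 700×g, washed in PBS and labelled with 0.5 mM (final) mBBr for 15 min in the dark. After washing, cells were imaged by epifluorescence (UV1A filter) at equal exposure times.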

Oryctolagus cuniculus [17] = assay: In vivo spermicidal activity in Belgian rabbit assessed as decrease in litter size at 20 mg via intravaginal instillation measured 30 to 34 days post gestation period; type: functional; design: scale not given: the % may be the effect or the level left; outline: as §3
Oryctolagus cuniculus [18] = assay: In vivo spermicidal activity in Belgian rabbit assessed as decrease in pregnancy rate at 10 mg via intravaginal instillation measured 30 to 34 days post gestation period; type: functional; outline: as §3
Oryctolagus cuniculus [19] = assay: In vivo spermicidal activity in Belgian rabbit assessed as decrease in pregnancy rate administered via intravaginal instillation measured 30 to 34 days post gestation period; type: functional, organism-based; outline: as §3
Oryctolagus cuniculus [20] = assay: In vivo spermicidal activity in Belgian rabbit assessed as decrease in pregnancy rate at 25 mg via intravaginal instillation measured 30 to 34 days post gestation period; type: functional; outline: as §3
Oryctolagus cuniculus [21] = assay: In vivo spermicidal activity in Belgian rabbit assessed as decrease in litter size at 50 mg via intravaginal instillation measured 30 to 34 days post gestation period; type: functional; design: scale not given: the % may be the effect or the level left; outline: as §3
Oryctolagus cuniculus [22] = assay: In vivo spermicidal activity in Belgian rabbit assessed as decrease in litter size at 25 mg via intravaginal instillation measured 30 to 34 days post gestation period; type: functional; design: scale not given: the % may be the effect or the level left; outline: as §3
Oryctolagus cuniculus [23] = assay: In vivo spermicidal activity in Belgian rabbit assessed as decrease in pregnancy rate at 50 mg via intravaginal instillation measured 30 to 34 days post gestation period; type: functional; outline: as §3
Trichomonas vaginalis [24] = assay: Antitrichomonas activity against Trichomonas vaginalis assessed as reduction in free thiol levels in parasite membrane at MIC after 24 hrs by fluorescence microscopy; type: functional, organism-based

SMILES	IC50 (HeLa)	MIC [1]	MIC (Candida parapsilosis)	MEC [2]	IC50 [3]	MIC (Cryptococcus neoformans)	Selectivity Index [4]	MIC (Trichomonas vaginalis [5])	MIC (Candida albicans)	Selectivity Index [6]	MIC (Trichomonas vaginalis [7])	MIC (Sporothrix schenckii)	Ratio (Trichomonas vaginalis [8])	Activity (Trichomonas vaginalis [10])	Activity (Trichomonas vaginalis [11])	Activity (Trichomonas vaginalis [12])	also measured
S=C(SCCN1CCCC1)N1CCN(C(=S)SSC(=S)N2CCN(C(=S)SCCN3CCCC3)CC2)CC1	2.74 mM	74.7 µM (≈ 50 µg/mL)	74.7 µM (≈ 50 µg/mL)	0.002%	6.08 mM	74.7 µM (≈ 50 µg/mL)	> 18	46.7 µM (≈ 31.2 µg/mL)	74.7 µM (≈ 50 µg/mL)	58	> 149 µM	74.7 µM (≈ 50 µg/mL)					
S=C(SSC(=S)N1CCN(CCN2CCOCC2)CC1)N1CCN(CCN2CCOCC2)CC1	0.169 mM	91 µM (≈ 49.9 µg/mL)	> 91 µM	0.005%	6.48 mM	> 91 µM	3	22.7 µM (≈ 12.5 µg/mL)	> 91 µM	7	45.5 µM (≈ 25 µg/mL)	91 µM (≈ 49.9 µg/mL)	2				
CN(Cc1ccccc1)C(=S)SSC(=S)N(C)Cc1ccccc1		63.6 µM (≈ 25 µg/mL)	> 127 µM	>1%		7.9 µM (≈ 3.1 µg/mL)		7.9 µM (≈ 3.1 µg/mL)	31.8 µM (≈ 12.5 µg/mL)		31.8 µM (≈ 12.5 µg/mL)	31.8 µM (≈ 12.5 µg/mL)	4				Selectivity ratio (Trichomonas vaginalis [9]): 4
Cc1ncc([N+](=O)[O-])n1CCO [METRONIDAZOLE]								11.6 µM (≈ 1.99 µg/mL)			292 µM (≈ 50 µg/mL)			0.5 g	7.59 mm2	15 mm2	Selectivity ratio (Trichomonas vaginalis [9]): 25
CCCCN1CCN(C(=S)SSC(=S)N2CCN(CCCC)CC2)CC1	0.359 mM	114 µM (≈ 49.6 µg/mL)	57.4 µM (≈ 25 µg/mL)	0.001%	0.832 mM	114 µM (≈ 49.6 µg/mL)	12	14.3 µM (≈ 6.22 µg/mL)	57.4 µM (≈ 25 µg/mL)	25	28.7 µM (≈ 12.5 µg/mL)	114 µM (≈ 49.6 µg/mL)	4				Activity (Oryctolagus cuniculus [13]): 67%; Activity (Oryctolagus cuniculus [14]): 74%; Efficacy (Oryctolagus cuniculus [15]): 50%; Efficacy (Oryctolagus cuniculus [16]): 62.5%; Activity (Sperm): Active; Activity (Oryctolagus cuniculus [17]): 76%; Efficacy (Oryctolagus cuniculus [18]): 37.5%; Activity (Oryctolagus cuniculus [19]): Dose-dependent effect
N#CCCCN1CCN(C(=S)SSC(=S)N2CCN(CCCC#N)CC2)CC1	2.51 mM	109 µM (≈ 49.8 µg/mL)	> 109 µM	0.001%	6.11 mM	> 109 µM	368	6.8 µM (≈ 3.11 µg/mL)	> 109 µM	368	6.8 µM (≈ 3.11 µg/mL)	109 µM (≈ 49.8 µg/mL)	16	0.3 g	5.75 mm2	15 mm2	Activity (Oryctolagus cuniculus [13]): 90%; Efficacy (Oryctolagus cuniculus [20]): 100%; Activity (Oryctolagus cuniculus [21]): 100%; Activity (Oryctolagus cuniculus [22]): 100%; Efficacy (Oryctolagus cuniculus [23]): 100%; Activity (Trichomonas vaginalis [24]): Active; Efficacy (Oryctolagus cuniculus [18]): 85.7%; Activity (Oryctolagus cuniculus [19]): Dose-dependent effect
CN(C)C(=S)SSC(=S)N(C)C [THIRAM]	2.43 mM	6.5 µM (≈ 1.56 µg/mL)	51.8 µM (≈ 12.5 µg/mL)	0.01%	8.39 mM	3.2 µM (≈ 0.769 µg/mL)	188	12.9 µM (≈ 3.1 µg/mL)	6.5 µM (≈ 1.56 µg/mL)	188	12.9 µM (≈ 3.1 µg/mL)	51.8 µM (≈ 12.5 µg/mL)	16	0.3 g	4.45 mm2	15 mm2	Activity (Trichomonas vaginalis [24]): Active
CC1CCN(C(=S)SSC(=S)N2CCC(C)CC2)CC1		35.8 µM (≈ 12.5 µg/mL)	143 µM (≈ 49.9 µg/mL)	1%		8.9 µM (≈ 3.1 µg/mL)		35.8 µM (≈ 12.5 µg/mL)	17.9 µM (≈ 6.24 µg/mL)		35.8 µM (≈ 12.5 µg/mL)	35.8 µM (≈ 12.5 µg/mL)	4				
C=CCN1CCN(C(=S)SSC(=S)N2CCN(CC=C)CC2)CC1	1.34 mM	124 µM (≈ 49.9 µg/mL)	124 µM (≈ 49.9 µg/mL)	0.001%	3.61 mM	> 124 µM	21	15.5 µM (≈ 6.24 µg/mL)	62 µM (≈ 25 µg/mL)	86	62 µM (≈ 25 µg/mL)	> 124 µM	2				
CCOC(=O)N1CCN(C(=S)SSC(=S)N2CCN(C(=O)OCC)CC2)CC1		107 µM (≈ 49.8 µg/mL)	53.4 µM (≈ 24.9 µg/mL)	1%		26.7 µM (≈ 12.5 µg/mL)		13.3 µM (≈ 6.21 µg/mL)	53.4 µM (≈ 24.9 µg/mL)		13.3 µM (≈ 6.21 µg/mL)	107 µM (≈ 49.8 µg/mL)	8				
